Test results reported in ChEMBL document CHEMBL1156973, “(-)-Carbodine: enantiomeric synthesis and in vitro antiviral activity against various strains of influenza virus including H5N1 (avian influenza) and novel 2009 H1N1 (swine flu)” (Bioorg Med Chem Lett, 2010).

Columns and labels:
H5N1 subtype [1] = assay: Antiviral activity against Influenza A virus Gull/PA/4175/83/H5N1 infected MDCK cells after 3 days by virus yield reduction assay; format: functional, Influenza A virus (A/gull/Pennsylvania/4175/83(H5N1)); settings: 72 h
H5N1 subtype [2] = assay: Antiviral activity against Influenza A virus Hong Kong/213/2003/H5N1 infected MDCK cells assessed as inhibition of virus-induced cytopathic effect after 3 days; format: functional, organism-based, Influenza A virus (A/Hong Kong/213/2003(H5N1)); settings: 72 h
H5N1 subtype [3] = assay: Antiviral activity against Influenza A virus Hong Kong/213/2003/H5N1 infected MDCK cells after 42 to 46 hrs by neutral red dye uptake assay; format: functional, organism-based, Influenza A virus (A/Hong Kong/213/2003(H5N1))
H5N1 subtype [4] = assay: Antiviral activity against Influenza A virus Hong Kong/213/2003/H5N1 infected MDCK cells after 3 days by virus yield reduction assay; format: functional, Influenza A virus (A/Hong Kong/213/2003(H5N1)); settings: Influenza A virus, MDCK, 72 h
Influenza A virus [5] = assay: Antiviral activity against Influenza A virus Vietnam/1203/ 2004H/H5N1 infected MDCK cells after 42 to 46 hrs by neutral red dye uptake assay; format: functional, organism-based, A/Viet Nam/1203/2004(H5N1); settings: Influenza A virus, A/Viet Nam/1203/2004(H5N1), MDCK
MDCK = assay: Cytotoxicity against MDCK cells after 3 days by neutral red dye uptake assay; format: cell-based; settings: Canis lupus familiaris, 72 h
Outline: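 Uninfected MDCK cells in replicate wells were exposed to serial compound dilutions and cell viability was read by neutral red uptake. IC50 is the drug concentration giving 50% cell inhibition without virus.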

[6] = Selectivity ratio of IC50 for MDCK cells to EC50 for inhibition of virus-induced cytopathic effect of Influenza A virus Duck/MN/1525/81/H5N1; format: cell-based; settings: dog, MDCK cells; read-out: Ratio IC50/EC50
Outline: (§1)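 IC50 (50% inhibition of uninfected MDCK cells) divided by EC50 (concentration reducing virus-induced CPE by 50%, scored visually), both from replicate serial-dilution assays.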

[7] = Selectivity ratio of IC50 for MDCK cells to EC50 for Influenza A virus Duck/MN/1525/81/H5N1 by neutral red dye uptake assay; format: ADME, cell-based; settings: dog; for selectivity ratio: MDCK cells, read-out: Ratio IC50/EC50
Outline: (§2)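 Neutral red uptake in MDCK cells: IC50 (50% inhibition of uninfected cells) divided by EC50 (50% inhibition of virus effect), both from replicate serial-dilution assays.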

[8] = Selectivity ratio of IC50 for MDCK cells to EC50 for inhibition of virus-induced cytopathic effect of Influenza A virus Gull/PA/4175/83/H5N1; format: cell-based; settings: dog, MDCK cells; read-out: Ratio IC50/EC50; outline: as §1
[9] = Selectivity ratio of IC50 for MDCK cells to EC90 for Influenza A virus Gull/PA/4175/83/H5N1 by virus yield reduction assay; format: ADME, cell-based; settings: dog
Outline: (§3)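 IC50 (50% inhibition of uninfected MDCK cells) divided by EC90 (concentration reducing the infectious virus titer by 90% in the yield reduction assay).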

[10] = Selectivity ratio of IC50 for MDCK cells to EC50 for inhibition of virus-induced cytopathic effect of Influenza A virus Hong Kong/213/2003/H5N1; format: cell-based; settings: dog, read-out: Ratio IC50/EC50; outline: as §1
[11] = Selectivity ratio of IC50 for MDCK cells to EC50 for Influenza A virus Hong Kong/213/2003/H5N1 by neutral red dye uptake assay; format: ADME, cell-based; settings: dog; for selectivity ratio: MDCK cells, read-out: Ratio IC50/EC50; outline: as §2
[12] = Selectivity ratio of IC50 for MDCK cells to EC90 for Influenza A virus Hong Kong/213/2003/H5N1 by virus yield reduction assay; format: ADME, cell-based; settings: dog, MDCK cells; outline: as §3
[13] = Selectivity ratio of IC50 for MDCK cells to EC90 for Influenza A virus Vietnam/1203/ 2004H/H5N1 by virus yield reduction assay; format: ADME, cell-based; settings: dog; for selectivity ratio: MDCK cells; outline: as §3
Influenza A virus [14] = assay: Antiviral activity against Influenza A virus California/07/2009 /H1N1 infected MDCK cells assessed as inhibition of virus-induced cytopathic effect after 3 days; format: functional, organism-based, A/California/07/2009(H1N1); settings: Influenza A virus, A/California/07/2009(H1N1), MDCK, 72 h
Influenza A virus [15] = assay: Antiviral activity against Influenza A virus California/07/2009 /H1N1 infected MDCK cells after 3 days by virus yield reduction assay; format: functional, A/California/07/2009(H1N1); settings: Influenza A virus, A/California/07/2009(H1N1), MDCK, 72 h
[16] = Antiviral activity against Influenza A virus Solomon Islands/03/2006/H1N1 infected MDCK cells assessed as inhibition of virus-induced cytopathic effect after 3 days; format: functional, organism-based, Influenza A virus (A/Solomon Islands/3/2006(H1N1))
Outline: (§4)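 Triplicate MDCK (ATCC CCL-34) wells got serial dilutions of compound. They were then inoculated with ≤300 CCID50, enough for ~100% CPE in control wells within 3 days, using the same inoculum for all replicates. CPE was scored visually. EC50 is the concentration reducing CPE by 50%, as the mean of triplicates.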

Influenza A virus [17] = assay: Antiviral activity against Influenza A virus Wisconsin/67/2005/H3N2 infected MDCK cells assessed as inhibition of virus-induced cytopathic effect after 3 days; format: functional, organism-based, Influenza A virus (A/Wisconsin/67/2005(H3N2)); settings: Influenza A virus, MDCK, 72 h; outline: as §4
Influenza A virus [18] = assay: Antiviral activity against Influenza A virus Wisconsin/67/2005/H3N2 infected MDCK cells after 42 to 46 hrs by neutral red dye uptake assay; format: functional, organism-based, Influenza A virus (A/Wisconsin/67/2005(H3N2))
Outline: (§5)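 Triplicate MDCK wells got serial compound dilutions, then ≤300 CCID50 of virus, with the same inoculum for all replicates. Antiviral effect was read by neutral red dye uptake. EC50 is the concentration giving 50% inhibition of the virus effect, as the mean of triplicates.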

Influenza B virus [19] = assay: Antiviral activity against Influenza B virus Malaysia/2506/2004 infected MDCK cells after 42 to 46 hrs by neutral red dye uptake assay; format: functional, organism-based, B/Malaysia/2506/2004; settings: Influenza B virus, B/Malaysia/2506/2004, MDCK; outline: as §5
Influenza B virus [20] = assay: Antiviral activity against Influenza B virus Malaysia/2506/2004 infected MDCK cells after 3 days by virus yield reduction assay; format: functional, B/Malaysia/2506/2004
Outline: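 Yield reduction assay: MDCK cells got serial compound dilutions and ≤300 CCID50 virus, in triplicate. Progeny virus was titrated. EC90 is the concentration reducing the infectious titer by 90%, as the mean of triplicates.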

[21] = Selectivity ratio of IC50 for MDCK cells to EC50 for inhibition of virus-induced cytopathic effect of Influenza A virus California/07/2009 /H1N1; format: cell-based; settings: dog, MDCK cells; read-out: Ratio IC50/EC50; outline: as §1
[22] = Selectivity ratio of IC50 for MDCK cells to EC50 for inhibition of virus-induced cytopathic effect of Influenza A virus Solomon Islands/03/2006/H1N1; format: cell-based; settings: dog; for selectivity ratio: MDCK cells, read-out: Ratio IC50/EC50; outline: as §1
[23] = Selectivity ratio of IC50 for MDCK cells to EC50 for Influenza A virus Solomon Islands/03/2006/H1N1 by neutral red dye uptake assay; format: ADME, cell-based; settings: dog; for selectivity ratio: MDCK cells, read-out: Ratio IC50/EC50; outline: as §2
[24] = Selectivity ratio of IC50 for MDCK cells to EC90 for Influenza A virus Solomon Islands/03/2006/H1N1 by virus yield reduction assay; format: ADME, cell-based; settings: dog, MDCK cells; outline: as §3
[25] = Selectivity ratio of IC50 for MDCK cells to EC50 for Influenza A virus Wisconsin/67/2005/H3N2 by neutral red dye uptake assay; format: ADME, cell-based; settings: dog; for selectivity ratio: MDCK cells, read-out: Ratio IC50/EC50; outline: as §2
[26] = Selectivity ratio of IC50 for MDCK cells to EC50 for inhibition of virus-induced cytopathic effect of Influenza B virus Malaysia/2506/2004; format: cell-based; settings: dog, MDCK cells; read-out: Ratio IC50/EC50; outline: as §1
[27] = Selectivity ratio of IC50 for MDCK cells to EC90 for Influenza B virus Malaysia/2506/2004 by virus yield reduction assay; format: ADME, cell-based; settings: dog; for selectivity ratio: MDCK cells; outline: as §3
H5N1 subtype [28] = assay: Antiviral activity against Influenza A virus Duck/MN/1525/81/H5N1 infected MDCK cells assessed as inhibition of virus-induced cytopathic effect after 3 days; format: functional, organism-based, Influenza A virus (A/duck/Minnesota/1525/1981(H5N1)); settings: Influenza A virus, MDCK, 72 h
H5N1 subtype [29] = assay: Antiviral activity against Influenza A virus Duck/MN/1525/81/H5N1 infected MDCK cells after 3 days by virus yield reduction assay; format: functional, Influenza A virus (A/duck/Minnesota/1525/1981(H5N1)); settings: Influenza A virus, MDCK, 72 h
H5N1 subtype [30] = assay: Antiviral activity against Influenza A virus Gull/PA/4175/83/H5N1 infected MDCK cells assessed as inhibition of virus-induced cytopathic effect after 3 days; format: functional, organism-based, Influenza A virus (A/gull/Pennsylvania/4175/83(H5N1)); settings: Influenza A virus, MDCK, 72 h
[31] = Influenza B virus, B/Malaysia/2506/2004, MDCK, 72 h

Compound | EC90 (H5N1 subtype [1]) [µM] | EC50 (H5N1 subtype [2]) [µM] | EC90 (H5N1 subtype [4]) [µM] | EC50 (Influenza A virus [5]) [µM] | IC50 (MDCK) [µM] | selectivity ratio [6] | selectivity ratio [8] | selectivity ratio [9] | selectivity ratio [10] | selectivity ratio [12] | EC50 (Influenza A virus [14]) [µM] | EC90 (Influenza A virus [15]) [µM] | EC50 (Influenza A virus [17]) [µM] | EC50 (Influenza B virus [19]) [µM] | selectivity ratio [21] | selectivity ratio [24] | selectivity ratio [26] | EC50 (H5N1 subtype [28]) [µM] | EC90 (H5N1 subtype [29]) [µM] | EC50 (H5N1 subtype [30]) [µM] | other results
Nc1ccn([C@@H]2C[C@H](CO)[C@@H](O)[C@H]2O)c(=O)n1 | 1.6 | 0.7 | 2.1 | 1.5 | > 414 | > 230 | > 518 | > 259 | > 591 | > 197 | 1.3 | 3.8 | 1.6 | 0.8 | > 318 | > 318 | > 690 | 1.8 | 10.5 | 0.8 | EC50 (H5N1 subtype [3]; mdck): 0.8 µM; Ratio IC50/EC50 ([7]; mdck): > 207; Ratio IC50/EC50 ([11]; mdck): > 518; Ratio ([13]; mdck): > 73; EC50 ([16]; mdck): 0.7 µM; EC50 (Influenza A virus [18]; mdck): 2 µM; EC90 (Influenza B virus [20]): 1.5 µM; Ratio IC50/EC50 ([22]; mdck): > 591; Ratio IC50/EC50 ([23]; mdck): > 690; Ratio IC50/EC50 ([25]; mdck): > 207; Ratio ([27]; mdck): > 276
Nc1ccn([C@H]2C[C@@H](CO)[C@H](O)[C@@H]2O)c(=O)n1 | > 41 | > 41 | > 41 | > 41 | > 414 | 1 | < 10 | < 10 | < 10 | < 10 | > 414 | > 414 | > 41 | > 41 | 1 | < 10 | < 10 | > 414 | > 414 | > 41 | EC50 (H5N1 subtype [3]; Influenza A virus, MDCK): > 41 µM; selectivity ratio [7]: 1; selectivity ratio [11]: < 10; selectivity ratio [13]: < 10; EC50 ([16]; Influenza A virus, MDCK, 72 h): > 41 µM; EC50 (Influenza A virus [18]; Influenza A virus, MDCK): > 41 µM; EC90 (Influenza B virus [20]; [31]): > 41 µM; selectivity ratio [22]: < 10; selectivity ratio [23]: < 10; selectivity ratio [25]: < 10; selectivity ratio [27]: < 10
NC(=O)c1ncn([C@@H]2O[C@H](CO)[C@@H](O)[C@H]2O)n1 [RIBAVIRIN] | 20.3 | 4.3 | 16.8 | 13.9 | > 1310 | > 37 | > 55 | > 65 | > 305 | > 78 | 11.2 | 13 | 16.4 | 19.5 | > 117 | > 49 | > 128 | 35.4 | 43.6 | 23.6 | EC50 (H5N1 subtype [3]; Influenza A virus, MDCK): 9.4 µM; selectivity ratio [7]: > 40; selectivity ratio [11]: > 139; selectivity ratio [13]: > 113; EC50 ([16]; Influenza A virus, MDCK, 72 h): 23.3 µM; EC50 (Influenza A virus [18]; Influenza A virus, MDCK): 20.2 µM; EC90 (Influenza B virus [20]; [31]): 22.2 µM; selectivity ratio [22]: > 56; selectivity ratio [23]: > 52; selectivity ratio [25]: > 65; selectivity ratio [27]: > 59
